Screens as filed in PubChem BioAssay.
Tn6 DDE FP = DD(E)-Tn6 binding inhibition, primary FP screen; P02675; Fibrin DD(E) TRITC-Tn6 fluorescence polarization displacement; 370,000 compounds, 0.21% hits; AID 720509; inhibition, % at 8.3 µM;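 active means inhibition above a per-campaign cutoff: mean of compounds within control limits plus 3 SD, cut at about 15% in these data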
Target sequence (P02675 whole entry, looked up): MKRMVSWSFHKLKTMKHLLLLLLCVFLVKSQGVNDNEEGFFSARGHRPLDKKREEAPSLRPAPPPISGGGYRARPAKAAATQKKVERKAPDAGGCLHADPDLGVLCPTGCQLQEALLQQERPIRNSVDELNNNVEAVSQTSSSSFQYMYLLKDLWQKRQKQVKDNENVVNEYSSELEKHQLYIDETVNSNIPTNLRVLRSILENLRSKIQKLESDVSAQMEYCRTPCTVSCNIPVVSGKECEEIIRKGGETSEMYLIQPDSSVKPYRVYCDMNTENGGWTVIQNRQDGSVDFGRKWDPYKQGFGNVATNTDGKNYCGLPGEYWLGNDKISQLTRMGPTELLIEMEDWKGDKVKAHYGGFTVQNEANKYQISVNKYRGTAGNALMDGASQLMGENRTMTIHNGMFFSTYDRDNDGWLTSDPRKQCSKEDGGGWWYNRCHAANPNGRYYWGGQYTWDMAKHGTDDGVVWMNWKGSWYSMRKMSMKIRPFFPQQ
GRK2 inh = human GRK2 inhibition via aptamer displacement; bead flow cytometry, FAM-aptamer displacement from GRK2; 330,000 compounds, 0.59% hits; AID 488847; inhibition of aptamer binding, % at 10 µM;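 active means inhibition of aptamer binding above 40%, roughly 3 SD of noise, on plates passing a quality check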;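 further: median bead fluorescence of bound FAM aptamer so fluorescent compounds give negative values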
Tn7 DDE FP = DD(E)-Tn7 binding inhibition, primary FP screen; P02675; FP displacement of FITC-Tn7 peptide from fibrin DD(E); 0% = median of compound wells per plate; inhibition, % at 8.3 µM; 370,000 compounds, 0.13% hits;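 active means inhibition above the mean of compounds falling within the control limits plus 3 SD of them, cut at about 14% in these data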
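Assay system: Human clot-derived fibrin DD(E) complex | Buffer or medium: Tris/NaCl/CaCl2 buffer, pH 7.8 | Repeats: One replicate per compound | Benchmarks: Aha-Tn7 high control | Measure: % inhibition scaled between sample-field median and high-control FP | Schedule: 10 min plus 3 h, room temperature | Signal: Fluorescence polarization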
CAL PDZ FP-1 = blocks peptide binding to the human CAL PDZ domain | 300,000 compounds, 0.92% hits | Q9HD26 | purified CAL PDZ, TMR-peptide fluorescence polarization, 1 h | inhibition, % at 24.9 µM;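 active means mean inhibition of at least 30% with at least half of replicates also reaching 30%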
ARNT TACC3 PPI = disruptors of human ARNT/TACC3 interaction; Q9Y6A5; inhibition, % at 9.99 µM; AlphaScreen His-ARNT PAS-B/GST-TACC3 binding, luminescence; TACC3 fragment carries E629A point mutation; AID 623870; 390,000 compounds, 0.66% hits;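 active means mean inhibition of replicates at least 50% and at least half of replicates each reaching 50%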
CAL PDZ FP-2 = human CAL PDZ-peptide interaction inhibition | Q9HD26 | purified CAL PDZ, TMR-peptide fluorescence polarization, 1 h | inhibition, % at 20 µM | 330,000 compounds, 0.02% hits;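 active means highest replicate inhibition of at least 40%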
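material = purified tagged CAL PDZ domain construct (CerCALP) | buffer or medium = sodium phosphate/NaCl buffer pH 7.4 with TCEP, IgG, Thesit | reagent = TMR-labelled reporter peptide T*-PRC34 bound in PDZ groove | incubation = 1 h room-temperature incubation prior to read | measured by = fluorescence polarization (mP) | evaluation = percent inhibition from loss of millipolarization | control set = unlabelled peptide and DMSO controls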
GRK2 confirm 2 = confirmation of human GRK2 inhibitors binding RNA aptamer site. shares compounds with GRK2 inh. bead-bound GRK2, FAM-aptamer displacement, flow cytometry. inhibition of aptamer binding, % at 10 µM. 360 tested, under 10 active;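 active means inhibition of aptamer binding above 40%, about triple the noise seen with nonglowing compounds, on plates passing quality control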;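 further: negative values mostly come from compounds that fluoresce themselves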
FAM quench CP2 = aptamer fluorescence quenching in GRK2 counter-screen; shares compounds with GRK2 inh; carboxyfluorescein RNA aptamer beads, flow cytometry quenching; stronger effect = lower value; fluorescence response vs DMSO, % at 10 µM; 360 tested, under 10 active;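 active means response vs DMSO under 50%, meaning signal dropped by over half, treated as fluorescence quencher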;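 further: labelled aptamer on streptavidin beads without GRK2 as a quench counter-screen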
Each line names hits and unclear results; the compound was inactive in the other large screens (follow-up assays come after a bar, where shown). An excerpt weighted towards active compounds, which were near 1.8% of everything screened.

CC(C)C#Cc1ccc([C@@H]2[C@@H](CO)N(C(=O)C3CCC3)[C@H]2C#N)cc1	none (no result: Tn6 DDE FP, GRK2 inh, Tn7 DDE FP, CAL PDZ FP-1, CAL PDZ FP-2)
O=C(COc1coc(CN2CCN(c3ccccc3F)CC2)cc1=O)NCC1CCCO1 (stereo not drawn)	none
O=C1NC(=O)C2(CCCC2C(=O)O)N1 (stereo not drawn)	none (no result: GRK2 inh)
Cc1ccccc1NC(=O)CSc1nnc(-c2ccccn2)o1	none (no result: ARNT TACC3 PPI)
Cc1ccc(C(=O)Cn2c(C)cc(C)c(C#N)c2=O)cc1	none
O=C(Nc1ccccc1F)c1ccc(CN2CCc3ccccc3C2)cc1	CAL PDZ FP-1 132 (no result: CAL PDZ FP-2)
COc1ccc(C(=O)CCC(C)(C)[N+](=O)[O-])cc1OC	CAL PDZ FP-1 33
COc1ccc(OCC(=O)N/N=C/c2cccc3cccnc23)cc1	ARNT TACC3 PPI 76.9 (no result: CAL PDZ FP-1)
COCCNC(=O)C(=O)NCC1OCCN1S(=O)(=O)c1ccc(F)cc1 (stereo not drawn)	CAL PDZ FP-1 34
O=C(NCc1ccc(Cl)cc1)C1CCCN(C(=O)c2ccc(Cl)cc2)C1 (stereo not drawn)	none (no result: CAL PDZ FP-1)
Cc1ccc(Cn2c(=O)c3ccccc3n3c(CCC(=O)NCCN4CCOCC4)nnc23)cc1	none (no result: Tn6 DDE FP, Tn7 DDE FP)
COc1ccc(-c2ccnc3[nH]n(-c4ccccc4)c(=O)c23)cc1	CAL PDZ FP-1 60
CCOc1ccc(CNC(=O)CCSCc2ccccc2F)cc1OC	none
C[C@@H]1CN([C@H](C)CO)C(=O)c2cc(NC(=O)CCC(F)(F)F)ccc2O[C@@H](C)CCCCO[C@H]1CN(C)Cc1ccccc1	none (no result: Tn6 DDE FP, GRK2 inh, Tn7 DDE FP, CAL PDZ FP-1, CAL PDZ FP-2)
COc1ccc(CCNC(=O)CCSCc2ccccc2F)cc1OC	CAL PDZ FP-1 41 (no result: CAL PDZ FP-2)
CC(=O)c1cccc(Nc2cc(C)nc3ccccc23)c1	none
CCc1ccc(NC(=S)Nn2cnnc2)cc1	CAL PDZ FP-1 63.1
C[C@@H]1CCCCO[C@H](CN(C)S(=O)(=O)c2ccc(F)cc2)[C@@H](C)CN([C@@H](C)CO)C(=O)c2cc(NC(=O)Nc3ccc(F)cc3)ccc2O1	none (no result: Tn6 DDE FP, GRK2 inh, Tn7 DDE FP, CAL PDZ FP-1, CAL PDZ FP-2)
CN(C)c1ccc(-n2cccc2)cc1	none | GRK2 confirm 2 inactive | FAM quench CP2 inactive
C/C(=N\NC(=O)Nc1ccccc1)c1ccc2ccccc2c1	GRK2 inh 100
CC(=O)N1[C@@H](CO)[C@@H]2c3ccccc3N(S(=O)(=O)c3ccccc3F)C[C@@H]21	none (no result: Tn6 DDE FP, GRK2 inh, Tn7 DDE FP, CAL PDZ FP-1, CAL PDZ FP-2)
CNC(=O)c1c(NC(=O)CCS(=O)(=O)c2ccccc2)sc2c1CCN(C(=O)OC)C2	none | GRK2 confirm 2 inactive | FAM quench CP2 inactive
CCOC(=O)N1CCN(C(=O)C(=O)c2cn(CC(=O)N3CCCCCC3)c3ccccc23)CC1	none
O=C(Nc1cc(Cl)ccc1N1CCOCC1)c1ccc(N2CCCCC2)c([N+](=O)[O-])c1	GRK2 inh 42 | GRK2 confirm 2 inactive | FAM quench CP2 inactive
CCSc1nc2c(c(=O)[nH]c(=O)n2C)n1C/C=C(/C)Cl	none
COCC(=O)Nc1ccc2c(c1)[C@@H]1C[C@H](CC(=O)N3CCOCC3)O[C@H](CO)[C@@H]1O2	none (no result: Tn6 DDE FP, GRK2 inh, Tn7 DDE FP, CAL PDZ FP-1, CAL PDZ FP-2)
O=S(=O)(Cc1ccccc1)NCC[C@H]1CC[C@@H](NS(=O)(=O)c2ccccc2)[C@@H](CO)O1	none (no result: Tn6 DDE FP, GRK2 inh, Tn7 DDE FP, CAL PDZ FP-1, CAL PDZ FP-2)
CC(C)(C)c1ccc(-c2nnc(SCC(=O)Nc3ccc4cn[nH]c4c3)n2-c2ccc(Cl)cc2)cc1	none (no result: GRK2 inh, CAL PDZ FP-1, ARNT TACC3 PPI, CAL PDZ FP-2)
COc1cccc(NC(=S)NCc2ccc3c(c2)cc(C)n3C)c1	none (no result: GRK2 inh)
O=C(CSc1cccc2cccnc12)Nc1cccc(S(=O)(=O)N2CCOCC2)c1	ARNT TACC3 PPI 25.6 (no result: CAL PDZ FP-1)
CC1(C)CC(=O)C2=C(C1)Nc1ccccc1NC2c1ccccc1F (stereo not drawn)	none (no result: CAL PDZ FP-1)
